# Source: ChEMBL document CHEMBL5724801, “EUbOPEN Chemogenomics Library - Multiplex” (2024)
# Values joined by “and” are separate entries in the source; they are usually repeats but may differ in a detail not shown here. Equal values may be shown once.
# Columns and labels:
# HEK-293T = assay: Multiplex assay against HEK293T; type: toxicity, cell-based; settings: human
# Method in brief: (§1)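 Per cents of healthy-nucleus cells form the tubulin, mitochondrial-mass and membrane-permeability phenotype values. Live cells were stained at seeding with Hoechst33342, BioTracker Green Microtubule Cytoskeleton Dye, MitoTracker Red and Annexin V Alexa Fluor 680. After compound addition they were imaged on a CQ1 microscope at 37°C and 5% CO2, and CellPathfinder machine-learning gating split them into Hoechst high-intensity objects or normal cells, normal cells into healthy, pyknosed or fragmented nuclei, and pyknosed cells into mitotic or apoptotic.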
# U2OS = assay: Multiplex assay against U2OS; type: toxicity, cell-based; settings: human; method in brief: as §1
# [1] = 24 h, 10 µM, compound concentration 10 uM
# [2] = 48 h, 1 µM, compound concentration 1 uM
# [3] = 48 h, 10 µM, compound concentration 10 uM
# [4] = 12 h, 1 µM, compound concentration 1 uM
# [5] = 12 h, 10 µM, compound concentration 10 uM
# [6] = 24 h, 1 µM, compound concentration 1 uM
compound,measurement,setting,value
Cl.N=C(N)NC(=O)Cc1c(Cl)cccc1Cl [GUANFACINE HYDROCHLORIDE],Population Apoptotic (%),HEK-293T; [1],46% and 36%
same,Population Fragmented Nuclei (%),HEK-293T; [1],11% and 6%
same,Population Healthy Nuclei (%),HEK-293T; [1],75% and 83%
same,Population Hoechst High Intensity Objects (%),HEK-293T; [1],7% and 9%
same,Population Membrane Permeable-Phenotype (%),HEK-293T; [1],0%
same,Population Mitochondria Different-Phenotype (%),HEK-293T; [1],48% and 50%
same,Population Mitotic Cells (%),HEK-293T; [1],53% and 63%
same,Population Normal (%),HEK-293T; [1],92% and 90%
same,Population Pyknosed Nuclei (%),HEK-293T; [1],12% and 10%
same,Population Tubulin-Different-Phenotype (%),HEK-293T; [1],39% and 27%
same,Total Cell Count,HEK-293T; [1],343 and 454
same,Population Apoptotic (%),HEK-293T; [2],15% and 34%
same,Population Fragmented Nuclei (%),HEK-293T; [2],15% and 10%
same,Population Healthy Nuclei (%),HEK-293T; [2],78% and 79%
same,Population Hoechst High Intensity Objects (%),HEK-293T; [2],2% and 7%
same,Population Membrane Permeable-Phenotype (%),HEK-293T; [2],1% and 0%
same,Population Mitochondria Different-Phenotype (%),HEK-293T; [2],22% and 32%
same,Population Mitotic Cells (%),HEK-293T; [2],84% and 65%
same,Population Normal (%),HEK-293T; [2],97% and 92%
same,Population Pyknosed Nuclei (%),HEK-293T; [2],6% and 9%
same,Population Tubulin-Different-Phenotype (%),HEK-293T; [2],21% and 14%
same,Total Cell Count,HEK-293T; [2],680 and 560
same,Population Apoptotic (%),HEK-293T; [3],47% and 50%
same,Population Fragmented Nuclei (%),HEK-293T; [3],17% and 12%
same,Population Healthy Nuclei (%),HEK-293T; [3],73% and 80%
same,Population Hoechst High Intensity Objects (%),HEK-293T; [3],6% and 10%
same,Population Membrane Permeable-Phenotype (%),HEK-293T; [3],0%
same,Population Mitochondria Different-Phenotype (%),HEK-293T; [3],31% and 33%
same,Population Mitotic Cells (%),HEK-293T; [3],52% and 50%
same,Population Normal (%),HEK-293T; [3],93% and 89%
same,Population Pyknosed Nuclei (%),HEK-293T; [3],9% and 6%
same,Population Tubulin-Different-Phenotype (%),HEK-293T; [3],14% and 20%
same,Total Cell Count,HEK-293T; [3],421 and 612
same,Population Apoptotic (%),U2OS; [4],80% and 100%
same,Population Fragmented Nuclei (%),U2OS; [4],28% and 20%
same,Population Healthy Nuclei (%),U2OS; [4],55% and 72%
same,Population Hoechst High Intensity Objects (%),U2OS; [4],4% and 2%
same,Population Membrane Permeable-Phenotype (%),U2OS; [4],5% and 8%
same,Population Mitochondria Different-Phenotype (%),U2OS; [4],1% and 2%
same,Population Mitotic Cells (%),U2OS; [4],19% and 0%
same,Population Normal (%),U2OS; [4],95% and 97%
same,Population Pyknosed Nuclei (%),U2OS; [4],16% and 7%
same,Population Tubulin-Different-Phenotype (%),U2OS; [4],2% and 6%
same,Total Cell Count,U2OS; [4],165 and 129
same,Population Apoptotic (%),U2OS; [5],87% and 77%
same,Population Fragmented Nuclei (%),U2OS; [5],27% and 18%
same,Population Healthy Nuclei (%),U2OS; [5],61% and 74%
same,Population Hoechst High Intensity Objects (%),U2OS; [5],1%
same,Population Membrane Permeable-Phenotype (%),U2OS; [5],10% and 12%
same,Population Mitochondria Different-Phenotype (%),U2OS; [5],3% and 7%
same,Population Mitotic Cells (%),U2OS; [5],12% and 22%
same,Population Normal (%),U2OS; [5],98%
same,Population Pyknosed Nuclei (%),U2OS; [5],11% and 7%
same,Population Tubulin-Different-Phenotype (%),U2OS; [5],7% and 10%
same,Total Cell Count,U2OS; [5],280 and 130
same,Population Apoptotic (%),U2OS; [6],75% and 83%
same,Population Fragmented Nuclei (%),U2OS; [6],32% and 18%
same,Population Healthy Nuclei (%),U2OS; [6],56% and 74%
same,Population Hoechst High Intensity Objects (%),U2OS; [6],3% and 0%
same,Population Membrane Permeable-Phenotype (%),U2OS; [6],5% and 8%
same,Population Mitochondria Different-Phenotype (%),U2OS; [6],3% and 4%
same,Population Mitotic Cells (%),U2OS; [6],25% and 16%
same,Population Normal (%),U2OS; [6],96% and 99%
same,Population Pyknosed Nuclei (%),U2OS; [6],10% and 7%
same,Population Tubulin-Different-Phenotype (%),U2OS; [6],2% and 5%
same,Total Cell Count,U2OS; [6],194 and 160
same,Population Apoptotic (%),U2OS; [1],84% and 83%
same,Population Fragmented Nuclei (%),U2OS; [1],25% and 15%
same,Population Healthy Nuclei (%),U2OS; [1],64% and 76%
same,Population Hoechst High Intensity Objects (%),U2OS; [1],0% and 2%
same,Population Membrane Permeable-Phenotype (%),U2OS; [1],9% and 10%
same,Population Mitochondria Different-Phenotype (%),U2OS; [1],2% and 4%
same,Population Mitotic Cells (%),U2OS; [1],15% and 16%
same,Population Normal (%),U2OS; [1],99% and 97%
same,Population Pyknosed Nuclei (%),U2OS; [1],9% and 7%
same,Population Tubulin-Different-Phenotype (%),U2OS; [1],4% and 5%
same,Total Cell Count,U2OS; [1],326 and 160
same,Population Apoptotic (%),U2OS; [2],89% and 90%
same,Population Fragmented Nuclei (%),U2OS; [2],28% and 16%
same,Population Healthy Nuclei (%),U2OS; [2],60% and 73%
same,Population Hoechst High Intensity Objects (%),U2OS; [2],2% and 3%
same,Population Membrane Permeable-Phenotype (%),U2OS; [2],4% and 8%
same,Population Mitochondria Different-Phenotype (%),U2OS; [2],3% and 4%
same,Population Mitotic Cells (%),U2OS; [2],10% and 9%
same,Population Normal (%),U2OS; [2],97% and 96%
same,Population Pyknosed Nuclei (%),U2OS; [2],10%
same,Population Tubulin-Different-Phenotype (%),U2OS; [2],3% and 6%
same,Total Cell Count,U2OS; [2],262 and 217
same,Population Apoptotic (%),U2OS; [3],90% and 95%
same,Population Fragmented Nuclei (%),U2OS; [3],21% and 14%
same,Population Healthy Nuclei (%),U2OS; [3],68% and 74%
same,Population Hoechst High Intensity Objects (%),U2OS; [3],2% and 1%
same,Population Membrane Permeable-Phenotype (%),U2OS; [3],8% and 10%
same,Population Mitochondria Different-Phenotype (%),U2OS; [3],3% and 1%
same,Population Mitotic Cells (%),U2OS; [3],9% and 4%
same,Population Normal (%),U2OS; [3],97% and 98%
same,Population Pyknosed Nuclei (%),U2OS; [3],10% and 11%
same,Population Tubulin-Different-Phenotype (%),U2OS; [3],4% and 3%
same,Total Cell Count,U2OS; [3],440 and 213
